# Experimental data from PubChem BioAssay AID623982 (Broad Institute, 2012).
# “And” between values parts separate entries of the source, which are not always exact repeats. Identical values can stand only once. The source made the active and inactive calls.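 Rule for the calls: active = compounds cutting fungal growth signal with fitted half-effect dose at most twice the top valid dose; inconclusive = flat curve at 30 to 70% inhibition, or poor fit; inactive = the rest.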
# System: not listed separately
# Assay: growth inhibition of highly fluconazole-resistant C. albicans, dose response, CaCi-17 strain, retest, dry powder, set 3 (AID 623982)
# Conditions: C. albicans CaCi-17 growth, Alamar Blue fluorescence, 48 h; at 3 µM (top of the series)
# Outline: (§1)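 Medium: buffered RPMI growth medium. Incubation: 48 h exposure, 37 °C, humidified, static. Signal: fluorescence from Alamar Blue conversion, read 2 h after dye addition. Read-out basis: growth inhibition indicated by fluorescence signal loss. Control set: amphotericin B at 10 µM as positive control.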
row,Compound,"activity change, negative = inhibition"
1,C/C=C/[C@@H]1[C@H]2C[C@@H](C)CC[C@@H]2C(C)=C[C@H]1C(=O)c1c(O)c(-c2ccc(O)cc2)c[nH]c1=O,54.1% (inactive)
2,CCOC(=O)N1C(=O)C2(CCCCC2)N(c2cccc(C)c2)C1=S,70.9% (inactive)
3,CCOC(=O)N1C(=O)C2(CCCCC2)N(c2ccccc2)C1=S,104% (inactive)
4,CCOC(=O)N1C(=O)C2(CCCCC2)N(c2ccc(C)cc2)C1=S,100% (inactive) and 85.9% (inactive)

# System: C. albicans CaCi-17 growth, Alamar Blue fluorescence, 48 h
# Assay: as above
# Conditions: not given
# Outline: as §1
row,Compound,AC50
1,CC1/C=C/C=C\C=C\C=C\C=C\C=C\C=C\C(O[C@H]2OC(C)C(O)C(N)C2O)CC2OC(O)(CC(O)CC(O)C(O)CCC(O)CC(O)CC(=O)OC(C)C(C)C1O)CC(O)C2C(=O)O (stereo partly specified),83.8 nM
2,CCOC(=O)N1C(=O)C2(CCCCC2)N(c2ccc(F)cc2)C1=S,783 nM
